Measurements as given in publication PMC4829539 (International Journal of Medical Sciences, 2016).
Read-outs that look alike come from different tables or passages of the source.

Experiments:
[1] = type: in vivo, Male Wistar rats; conditions: rats, i.v., LC-MS/MS
Outline: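 Anaesthetised 10-week-old male Wistar rats (pentobarbital 50 mg/kg, 37°C) received test compound 5.0 mg/kg i.v. via jugular vein, in saline. DMN array applied to shaved abdomen (2.0 m/s, then 2.5 N for 1-3 min). 2 µL ISF drawn from pore at 15, 30, 45, 60, 75, 90, 120 min; femoral-vein plasma sampled. Positive-ESI LC-MS/MS quantification; mean ± SE, unpaired t-test.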

[2] = n = 4, cited from earlier work
[3] = mice; cited from earlier work
[4] = from DMNs, rats; cited from earlier work
[5] = rats; cited from earlier work

CN[C@H](CC(C)C)C(=O)N[C@H]1C(=O)N[C@@H](CC(N)=O)C(=O)N[C@H]2C(=O)N[C@H]3C(=O)N[C@H](C(=O)N[C@H](C(=O)O)c4cc(O)cc(O)c4-c4cc3ccc4O)[C@H](O)c3ccc(c(Cl)c3)Oc3cc2cc(c3O[C@@H]2O[C@H](CO)[C@@H](O)[C@H](O)[C@H]2O[C@H]2C[C@](C)(N)[C@H](O)[C@H](C)O2)Oc2ccc(cc2Cl)[C@H]1O [VCM, Vancomycin]
Mean concentration of VCM in plasma compared with ISF, early phase ([1]; 30 min after administration): higher than that in ISF
Concentration of VCM in ISF compared with plasma, after 30 min ([1]; after 30 min): higher than that in plasma
AUC, ISF ([2]; ISF by ultrafiltration probe): 75300 ± 7700 ng·h/mL
Tmax (average), ISF ([2]; ISF by ultrafiltration probe): 39.6 min
AUC, blood ([2]; blood): 89800 ± 15700 ng·h/mL
Cmax in the blood ([2]; blood): 80.2 ± 18.5 µg/mL

erythropoietin [EPO]
Bioavailability (BA) from the DMNs [3]: 82.1-99.4%

insulin
Physiological availability (PA) [4]: 91.3-97.7%

low-molecular-weight heparin [LMWH]
Physiological availability (PA) [4]: 81.5-102.3%

recombinant human growth hormone [rhGH]
Bioavailability (BA) from the DMNs [5]: 87.5%
